The source of these data is article PMC3314378 (Journal of Medicinal Chemistry, 2011).

Data set [1] addresses human wildtype CFTR (Homo sapiens, UniProt P13569). Nature of the data set: Fluorescence plate-reader assay of CFTR-mediated iodide influx. The data set is classed as cell-based. Summed up: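 FRT cells co-expressing human wild-type CFTR and YFP-H148Q were plated at 20,000 cells/well in Coon's modified F12 with 10% FBS and assayed 48 h later. After PBS washes, test compound was added for 45 min, then forskolin/IBMX/apigenin cocktail for 15 min. Fluorescence was read 2 s baseline, then 10 s after adding PBS with iodide replacing 137 mM chloride. Initial iodide influx rate by non-linear regression; n=4, S.E.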

Data set [2] in a line: In vitro metabolic stability in hepatic microsomes. The data set is classed as in vitro ADME, rat. Conditions: for metabolic stability in hepatic microsomes: presence of NADPH. Put shortly: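 Test compound (5 μM) incubated at 37 °C for specified times with rat liver microsomes (1 mg protein/ml) in 100 mM potassium phosphate buffer with NADPH 0 or 1 mM. Chilled, extracted with ice-cold ethyl acetate, dried under nitrogen, redissolved in acetonitrile:water 3:1 with 0.1% formic acid. Analysed by reverse-phase C18 LC (5–95% acetonitrile gradient, 16 min) and electrospray MS, scanning 150–1500 Da.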

In data set [3] the test system is 8-Br-cAMP-induced renal cyst growth in E13.5 embryonic kidneys. Conditions: read-out: IC50 for inhibition of cyst growth; embryonic kidney culture; cited from earlier work.
Data set [4] has as its target CFTR (Homo sapiens, UniProt P13569). In words: Short-circuit current analysis of CFTR inhibition in CFTR-expressing FRT cells. Type of data set: cell-based. Summed up: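 Ussing chamber short-circuit current on CFTR-expressing FRT cell inserts under voltage clamp. Apical buffer 75 mM NaCl + 75 mM Na gluconate, basolateral 150 mM NaCl, pH 7.3, giving a transepithelial chloride gradient. Basolateral membrane permeabilized with 250 μg/mL amphotericin B. CFTR activated with forskolin (20 μM), then serial additions of increasing test compound concentrations, with current recorded continuously.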

In data set [5] the test system is 8-Br-cAMP-induced renal cyst growth in E13.5 embryonic kidneys. Nature of the data set: Embryonic kidney organ culture model of PKD. Set-up: species or system mouse. Put shortly: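 Mouse E13.5 metanephroi on porous culture inserts in DMEM/Ham's F-12 with L-glutamine, HEPES, insulin, transferrin, selenium, prostaglandin E, T3 and antibiotics. Kept at 37 °C in humidified CO2 for up to 8 days. Medium with 100 μM 8-Br-cAMP, with or without test compound (0, 0.1 or 1 μM), replaced every 12 h. Kidneys photographed by transmitted light at 520 nm; percentage cyst area = total cyst area / total kidney area.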

The structures appear in SMILES notation. A value given as a limit tells only on which side of the number the result lay.

Chain of human wildtype CFTR (P13569 whole entry): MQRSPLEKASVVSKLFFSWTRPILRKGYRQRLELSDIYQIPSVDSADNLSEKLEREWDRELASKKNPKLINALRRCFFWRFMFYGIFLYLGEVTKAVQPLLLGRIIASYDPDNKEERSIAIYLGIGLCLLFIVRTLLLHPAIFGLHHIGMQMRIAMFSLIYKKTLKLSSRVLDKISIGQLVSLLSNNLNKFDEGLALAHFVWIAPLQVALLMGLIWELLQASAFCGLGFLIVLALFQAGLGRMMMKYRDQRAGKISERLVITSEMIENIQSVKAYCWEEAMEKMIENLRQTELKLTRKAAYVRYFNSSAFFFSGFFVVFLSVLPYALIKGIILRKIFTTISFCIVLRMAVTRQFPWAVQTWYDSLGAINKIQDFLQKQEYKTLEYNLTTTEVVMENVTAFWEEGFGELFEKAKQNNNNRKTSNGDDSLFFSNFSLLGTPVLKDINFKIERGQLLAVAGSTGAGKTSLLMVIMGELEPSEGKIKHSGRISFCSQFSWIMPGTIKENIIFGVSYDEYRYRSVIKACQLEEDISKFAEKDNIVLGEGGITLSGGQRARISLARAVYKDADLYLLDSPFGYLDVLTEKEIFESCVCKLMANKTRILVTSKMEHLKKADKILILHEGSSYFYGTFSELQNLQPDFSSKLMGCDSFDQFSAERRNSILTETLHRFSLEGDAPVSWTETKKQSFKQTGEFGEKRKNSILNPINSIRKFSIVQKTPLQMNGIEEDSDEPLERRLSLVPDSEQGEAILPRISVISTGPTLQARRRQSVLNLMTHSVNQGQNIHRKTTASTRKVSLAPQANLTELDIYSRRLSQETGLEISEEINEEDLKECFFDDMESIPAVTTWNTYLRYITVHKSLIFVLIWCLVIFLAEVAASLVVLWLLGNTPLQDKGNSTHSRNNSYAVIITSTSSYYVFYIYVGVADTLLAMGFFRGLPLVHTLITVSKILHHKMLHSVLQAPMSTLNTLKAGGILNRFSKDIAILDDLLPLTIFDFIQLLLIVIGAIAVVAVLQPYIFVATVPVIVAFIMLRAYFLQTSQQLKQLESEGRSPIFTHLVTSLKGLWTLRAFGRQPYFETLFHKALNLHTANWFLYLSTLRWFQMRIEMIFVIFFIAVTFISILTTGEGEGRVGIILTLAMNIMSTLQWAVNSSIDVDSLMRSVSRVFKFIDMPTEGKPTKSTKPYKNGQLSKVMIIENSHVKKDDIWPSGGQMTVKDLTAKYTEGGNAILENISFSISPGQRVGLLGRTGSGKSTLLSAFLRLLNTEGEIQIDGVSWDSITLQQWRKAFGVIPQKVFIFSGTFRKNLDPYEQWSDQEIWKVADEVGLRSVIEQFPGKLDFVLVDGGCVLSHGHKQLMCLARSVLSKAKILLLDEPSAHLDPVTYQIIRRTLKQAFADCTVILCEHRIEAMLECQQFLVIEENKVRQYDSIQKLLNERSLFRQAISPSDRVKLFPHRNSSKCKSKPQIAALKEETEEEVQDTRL
Chain of CFTR (P13569 whole entry): as above

Consider `Cc1ccc(C2c3c4c(c(-c5ccccc5)n3-c3ccccc3N2C)c(=O)n(C)c(=O)n4C)o1` (stereo not drawn) [Compound 13], for which, in data set [1], the “CFTR inhibition activity” value is “weakly active”. As a reminder, the IC50 is the concentration at which inhibition is half-maximal. Turning to `Cc1ccc(C2Nc3ccccc3-n3c(-c4ccccc4)c4c(=O)n(C)c(=O)n(C)c4c32)o1` (stereo not drawn) [Compound 8, 7,9-Dimethyl-11-phenyl-6-(5-methylfuran-2-yl)-5,6-dihydro-pyrimido-[4',5'-3,4]pyrrolo[1,2-a]quinoxaline-8,10-(7H,9H)-dione], the “loss in hepatic microsomes in the absence of NADPH” value in data set [2] (absence of NADPH (data not shown)) was “No loss”. The “metabolic stability in hepatic microsomes” value in data set [2] was “poor metabolic stability”. Further, in data set [3], the IC50 is above 500 nM. For the compound `CCOC(=O)c1ccc2c(c1)-n1c(-c3ccccc3)c3c(=O)n(C)c(=O)n(C)c3c1C(c1ccc(Br)o1)O2` (stereo not drawn) [Compound 40, Ethyl 6-(5-Bromofuran-2-yl)-7,9-dimethyl-8,10-dioxo-11-phenyl-7,8,9,10-tetrahydro-6H-benzo[b]pyrimido [4',5':3,4]pyrrolo[1,2-d][1,4]oxazine-2-carboxylate], the “CFTR inhibition activity” value in data set [1] is reported as “strongly inhibited CFTR”. For the compound `Cn1c(=O)c2c(-c3ccccc3)n3c(c2n(C)c1=O)C(c1ccc(Br)o1)Oc1ccc(C(=O)O)cc1-3` (stereo not drawn) [Compound 42, 6-(5-Bromofuran-2-yl)-7,9-dimethyl-8,10-dioxo-11-phenyl-7,8,9,10-tetrahydro-6H-benzo[b]pyrimido [4',5':3,4]pyrrolo [1,2-d][1,4]oxazine-2-carboxylic acid], the “extent of CFTR inhibition” value in data set [4] is listed as “fully inhibited CFTR”. The “improvement of metabolic stability compared to 8” value in data set [2] (hepatic microsomes) is reported as above 10 fold. In data set [2], the “metabolic stability in hepatic microsomes” value is on record as “excellent stability”. The “improvement of potency for inhibition of renal cystogenesis ex vivo over 8” value in data set [5] was above 5 fold. For the compound `Cn1c(=O)c2c(-c3ccccc3)n3c(c2n(C)c1=O)C(c1ccc(Br)o1)Nc1ccccc1-3` (stereo not drawn) [Compound 18], in data set [2], the “metabolic stability in hepatic microsomes” value was “substantially more stable than 8”.

`Cn1c(=O)c2c(-c3ccccc3)n3c(c2n(C)c1=O)C(c1ccc(Br)o1)Oc1ccccc1-3` (stereo not drawn) [Compound 31]: the “metabolic stability in hepatic microsomes” value in data set [2] was “better stability than 8”. Still for that read-out and setting: next, `Cn1c(=O)c2c(-c3ccccc3)n3c(c2n(C)c1=O)C(c1ccc(Br)o1)Oc1ccc([N+](=O)[O-])cc1-3` (stereo not drawn) [Compound 36]: “excellent metabolic stability”.
